# Rows were chosen to be rich in hits. Some 4.1% of all compounds tested hit in one or more screens of this group.
# KCNQ1 inh = blocks the human KCNQ1 potassium channel. AID 2642. B-score at 10 µM. P51787. actives 1.3% (n = 310,000). CHO-K1 KCNQ1, FluxOR thallium flux fluorescence; hits give high values;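 active means compounds whose thallium flux B-score, printed positive for inhibition, exceeds three library SD while starting fluorescence stays within three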;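 further: channel opened by potassium depolarization with thallium stimulus after 20 min compound exposure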
# KCNK9 inh = inhibitors of human KCNK9 two-pore domain potassium channel; Q9NPC2; HEK293 KCNK9, FluxOR thallium flux fluorescence; hits give low values; B-score at 10 µM; actives 1.2% (n = 310,000); AID 488922;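 active means ratio B-score over 3 SD below the library mean, with starting fluorescence within 5 SD of its mean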;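 further: negative B-score means less thallium flux so channel inhibition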
# hERG rescue = shields human hERG channel from block by proarrhythmic agents | AID 1511 | CHO-hERG, FluxOR thallium flux, dofetilide IC70 present | actives 0.51% (n = 310,000) | activation (rescue from dofetilide block), less the hit threshold, % at 10 µM;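 active means activation above the mean of controls blocked by dofetilide plus 5 SD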;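 further: thallium influx through hERG after potassium depolarization seen as dye fluorescence rise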
# Target sequence (Q12809 whole entry, looked up): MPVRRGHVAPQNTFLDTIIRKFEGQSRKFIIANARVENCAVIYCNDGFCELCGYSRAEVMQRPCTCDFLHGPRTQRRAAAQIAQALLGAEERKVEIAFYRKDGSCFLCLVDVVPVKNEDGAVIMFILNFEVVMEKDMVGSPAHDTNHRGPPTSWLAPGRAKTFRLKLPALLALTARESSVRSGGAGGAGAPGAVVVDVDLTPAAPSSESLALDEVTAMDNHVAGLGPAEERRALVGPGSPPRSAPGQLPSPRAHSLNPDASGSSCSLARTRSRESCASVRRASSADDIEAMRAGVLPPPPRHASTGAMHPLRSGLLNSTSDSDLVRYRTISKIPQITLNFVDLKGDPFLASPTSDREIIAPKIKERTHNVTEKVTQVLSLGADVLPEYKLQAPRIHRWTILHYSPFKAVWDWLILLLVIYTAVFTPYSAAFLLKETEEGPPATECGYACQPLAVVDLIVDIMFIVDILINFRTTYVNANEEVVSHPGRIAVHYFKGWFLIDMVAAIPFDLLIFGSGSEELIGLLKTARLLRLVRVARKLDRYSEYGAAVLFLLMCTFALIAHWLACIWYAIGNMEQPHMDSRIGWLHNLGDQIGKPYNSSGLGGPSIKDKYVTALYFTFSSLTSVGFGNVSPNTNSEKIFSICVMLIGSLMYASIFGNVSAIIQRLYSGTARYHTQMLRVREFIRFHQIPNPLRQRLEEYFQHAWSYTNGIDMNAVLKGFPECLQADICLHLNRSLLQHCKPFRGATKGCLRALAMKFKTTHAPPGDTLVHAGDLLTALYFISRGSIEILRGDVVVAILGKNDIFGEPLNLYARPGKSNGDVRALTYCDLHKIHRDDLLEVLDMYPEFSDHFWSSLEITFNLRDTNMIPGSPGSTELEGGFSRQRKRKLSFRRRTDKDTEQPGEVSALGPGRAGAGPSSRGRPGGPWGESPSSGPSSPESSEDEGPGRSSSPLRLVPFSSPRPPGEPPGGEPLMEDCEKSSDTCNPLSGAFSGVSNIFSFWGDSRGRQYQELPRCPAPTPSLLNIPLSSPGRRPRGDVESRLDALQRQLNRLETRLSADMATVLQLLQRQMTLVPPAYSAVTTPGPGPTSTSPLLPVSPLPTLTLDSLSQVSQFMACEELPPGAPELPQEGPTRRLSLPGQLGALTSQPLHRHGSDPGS
# KCNQ1 pot = potentiators or activators of human KCNQ1 potassium channel | CHO-K1 KCNQ1, thallium flux FluxOR fluorescence; hits give high values | actives 0.35% (n = 310,000) | P51787 | B-score at 10 µM;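 active means fluorescence ratio B-score, a plate-corrected score, at least three library SD, with initial intensity B-score within 5 SD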
#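 Schedule – 37 °C overnight plating, 90-min dark dye load, 20-min compound pretreatment · System – stable KCNQ1 CHO-K1 line · Probe or stimulus – thallium- and potassium-containing depolarizing buffer · Measured by – kinetic FluxOR fluorescence, 10 s baseline plus 110 s post-stimulus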
# KCC2 mod = modulators of human KCC2 chloride dependent transport | B-score of Tl+ flux slope (higher = more flux/activation; lower = inhibition) at 10 µM | KCC2 cells, thallium flux FluoZin-2 fluorescence | Q9H2X9 | actives 2.2% (n = 190,000);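 active means thallium flux slope and its plate-corrected score both differing from the plate sample mean at a set confidence after two filtering rounds, in either direction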;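 further: slope of fluorescence scaled to starting intensity during 10 to 20 s after thallium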
# KCNK3 inh = human KCNK3 channel inhibition, primary screen; actives 0.84% (n = 340,000); CHO-KCNK3 thallium flux, FluxOR fluorescence; hits give low values; B-score at 10 µM; O14649;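 active means B-score under library mean minus 4 SD, starting fluorescence ratio at most library mean plus 5 SD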;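 further: more negative B-score means stronger inhibition of thallium flux through KCNK3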
# KCC2 sec1 = KCC2 (human) modulation, secondary assay; shares compounds with KCC2 mod; HEK293-KCC2, thallium flux, FluoZin2 fluorescence; hits give high values; normalised thallium flux (F/F0 slope) at 10 µM; actives 15% (n = 3,700); AID 1713;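 active means thallium flux slope above the same plate's solvent-only control mean plus 3 SD; inconclusive means the two replicate wells disagree; inactive means no significant difference from solvent-only control wells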
# KCC2 bumet counter = bumetanide-insensitive thallium flux in KCC2 cells with ouabain, counter-screen; HEK293-KCC2 + bumetanide/ouabain, thallium flux FluoZin2; hits give high values; actives 49% (n = 3,700); shares compounds with KCC2 mod; AID 1714; normalized thallium flux at 10 µM;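 active means thallium entry rate above the same plate's blocked-transporter control wells by more than 3 SD; inconclusive means the two repeat wells disagree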;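 further: raw slope of fluorescence over initial fluorescence between 10 and 20 s after thallium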
# KCC2 sec2 = KCC2 (human) modulation, second secondary assay. shares compounds with KCC2 mod. HEK293-KCC2, thallium flux FluoZin2 fluorescence; actives lie on both sides; F/F0 rise rate, 10–20 s post-thallium. normalized thallium flux at 10 µM. actives 23% (n = 3,700);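 active means thallium flux slope more than 3 SD above or below the plate's solvent-only control mean, mostly below; inconclusive means the two repeat wells disagreed; inactive means no significant shift from solvent-only controls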;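 further: raw slope with 0.1% DMSO as baseline and bumetanide as block control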
# HEK293 Tl flux = parental HEK flux effect, counter-screen; shares compounds with KCC2 mod; HEK293 parental cells, thallium flux FluoZin2, ouabain; baseline-ratio fluorescence slope, 10–20 s after thallium; thallium flux rate (normalised fluorescence) at 10 µM; actives 46% (n = 3,700); AID 1716;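 active means thallium flux rate significantly above the same plate's solvent-only control wells, beyond their mean plus 3 SD; inconclusive means the two replicate wells gave conflicting results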
# KCC2 ouabain = confirmation of human KCC2 modulators with ouabain. actives 48% (n = 3,700). shares compounds with KCC2 mod. AID 1717. raw Tl+ flux slope (below DMSO = inhibition, above = activation) at 10 µM. HEK293-KCC2, thallium flux FluoZin2 fluorescence; bidirectional: low = inhibitor, high = activator;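 active means thallium flux slope beyond 3 SD from same-plate DMSO control mean in most replicates, usually higher, sometimes lower; inconclusive means repeat tests gave conflicting results; inactive means no significant difference from controls in most replicates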;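 further: slope of initial-normalized fluorescence between seconds 10 and 20 after thallium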
# HEK counter2 = parental HEK flux effect, counter-screen 2; actives 33% (n = 3,700); thallium flux slope at 10 µM; shares compounds with KCC2 mod; HEK293 parental, thallium flux FluoZin-2 fluorescence slope;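 active means thallium flux slope above the same plate's solvent-control mean plus 3 SD in both duplicate wells; inconclusive means duplicate wells that disagreed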;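 further: run without ouabain in cells lacking the KCC2 cotransporter; slope of fluorescence scaled to its starting value between 10 and 20 s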
# Numbers without * were called inactive; i = inactive; ? = inconclusive; . = not tested or not shown.
SMILES,KCNQ1 inh,KCNK9 inh,hERG rescue,KCNQ1 pot,KCC2 mod,KCNK3 inh,KCC2 sec1,KCC2 bumet counter,KCC2 sec2,HEK293 Tl flux,KCC2 ouabain,HEK counter2
CCN(c1ccc(NC(=O)COC(=O)C2CCN(c3ccc(C(F)(F)F)cn3)CC2)cc1)C(C)C,.,.,.,.,.,i,.,.,.,.,.,.
N#Cc1nc(COc2ccccc2F)oc1N1CCCCCC1,.,.,.,.,.,i,.,.,.,.,.,.
COc1cc(C(=O)OCCNC(=O)c2ccccc2)cc(OC)c1OC,i,i,-7,i,.,i,.,.,.,.,.,.
O=C(c1ccc(Cl)c(S(=O)(=O)N2CCc3ccccc32)c1)N1CCN(c2ccccc2O)CC1,.,.,.,.,.,i,.,.,.,.,.,.
COc1ccccc1C(=O)NNC(=O)C(=O)NC(C)(C)C,i,i,7.4*,9*,34*,i,0.0057,0.042*,0.044*,0.03*,0.043*,0.029*
CC1(C)O[C@@H]2[C@H](O1)[C@@H](COS(=O)(=O)O)O[C@H]2n1c(=S)[nH]c2c(=O)[nH]c(N)nc21,.,.,.,.,.,i,.,.,.,.,.,.
C=CCNC(=S)Nc1sc2c(c1C(N)=O)CCCC2,i,i,-2,i,8.3*,i,0.01,0.014*,0.032,0.012*,0.028*,0.011*
CC(=O)c1nc2ccccc2n1S(=O)(=O)c1ccc(C)cc1,i,i,-8,i,5.6*,i,0.011,?,0.029,0.0076,0.018,0.01
S=c1[nH]nc(CSCc2ccccc2Cl)n1C1CCCCC1,i,i,-3,i,27*,i,0.0057,0.031*,?,0.029*,0.028*,0.02*
O=C(N/N=C/C1CC=CCC1)c1cc2ccccc2cc1O (stereo not drawn),i,i,-5,i,4.4*,i,?,0.029*,0.036,0.015*,?,0.012*
CCCCNC(=S)N/N=C/c1cc(C)ccc1C,i,i,2,i,4.3*,i,?,0.0091*,0.035,0.012*,?,0.014*
CCCCn1c(N)c(N(Cc2ccccc2OC)C(=O)C(C)Oc2ccc(Br)cc2)c(=O)[nH]c1=O (stereo not drawn),.,.,.,.,.,i,.,.,.,.,.,.
Cc1cc(Br)ccc1OCC(=O)NNC(=O)Cc1ccccc1,i,i,-7,i,-0.09,i,.,.,.,.,.,.
COc1ccc(N2C(=O)/C(=C/c3cccs3)NC2=S)cc1,i,i,-8,i,8.7*,i,0.013*,0.022*,0.035,0.024*,0.032*,0.011*
O=S(=O)(NCCSc1ccccc1)c1ccc2c(c1)OCCO2,i,i,-10,i,.,i,?,0.0046,0.032,0.0063,?,0.011
O=C(O)CCc1ccc(-c2ccc(F)cc2)n1CCC(=O)O,i,i,-10,i,3.2*,i,0.01,?,0.034,0.008,0.023,0.011
CCc1ccc([C@@H]2CC=C(C(=O)O)[C@H](c3ccc(Br)cc3)N2S(=O)(=O)c2ccc(C)cc2)cc1,.,.,.,.,.,i,.,.,.,.,.,.

# Screening results deposited in PubChem BioAssay by several laboratories.
